We go through 8 compounds from ChEMBL document CHEMBL3352243, “Ligand-based virtual screening identifies a family of selective cannabinoid receptor 2 agonists” (Bioorg Med Chem, 2015).

SMILES strings stand for the structures. ≈ marks a conversion by molar mass, not a printed value.

Series [1] concerns the target T1, Cannabinoid receptor 2 (Homo sapiens, UniProt P34972). The experiment in a line: Agonist activity at human CB2R expressed in CHO cells assessed as reduction in forskolin-induced cAMP accumulation by beta-galactosidase based complementation immunoassay. Format: functional, cell-based. An outline of the steps:
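hCB2R CHO-K1 cells plated overnight at 37 °C, 5% CO2; anti-cAMP antibody added, then compound (final 0.2% DMSO) with 20 μM forskolin for 30 min at 37 °C. Lysis/substrate 1 h, then EA detection reagent 3 h at room temperature; luminescence read and normalised to forskolin+solvent wells (100%). EC50 by 4-parameter nonlinear fit of pooled 3–4 independent experiments.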
Target sequence in this assay (P34972 whole entry): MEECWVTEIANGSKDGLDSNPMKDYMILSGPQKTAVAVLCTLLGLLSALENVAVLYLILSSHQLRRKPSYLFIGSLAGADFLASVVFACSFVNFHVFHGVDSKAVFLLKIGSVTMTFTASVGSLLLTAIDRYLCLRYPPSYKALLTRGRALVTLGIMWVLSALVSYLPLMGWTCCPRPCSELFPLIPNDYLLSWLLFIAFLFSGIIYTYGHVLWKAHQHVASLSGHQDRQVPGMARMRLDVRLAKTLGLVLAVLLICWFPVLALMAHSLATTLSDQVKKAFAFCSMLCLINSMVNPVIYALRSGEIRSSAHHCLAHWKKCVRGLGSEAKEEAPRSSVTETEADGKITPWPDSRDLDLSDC
On the technique in general: Changes in cAMP serve as a functional read-out for many G protein-coupled receptors.

Series [2] can be described thus: Aqueous kinetic solubility of the compound at pH 7 at 37 degC by turbidimetric assay. As to conditions: read-out: Kinetic_solubility. Format: physicochemical. A digest of the protocol: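 Turbidimetric method: DMSO dilutions added to phosphate-buffered saline pH 7.4 at final 1, 3, 10, 30, 100 μM (1% DMSO), 7 replicates per concentration. Incubated 2 h at 37 °C, then absorbance read at 620 nm. Value is the mid-point of the precipitation range between upper and lower solubility limits.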

The target of series [3] is T2, Cannabinoid receptor 1 (Homo sapiens, UniProt P21554). The experiment in a line: Agonist activity at human CB1R expressed in CHO cells assessed as reduction in forskolin-induced cAMP accumulation by beta-galactosidase based complementation immunoassay. Type of series: functional, cell-based. An outline of the steps: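 CHO-K1 cells expressing hCB1R, 15,000 per well, incubated overnight at 37 °C, 5% CO2, then given anti-cAMP antibody. Compounds were added with 20 μM forskolin (final DMSO 0.2%) for 30 min at 37 °C. Lysis/substrate step 1 h and EA detection 3 h, both at rt in the dark, then luminescence read.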

Series [4] deals with T1, Cannabinoid receptor 2. The series can be described thus: Displacement of [3H]WIN-55212-2 from human CB2R expressed in CHO cells. Format: cell-based. An outline of the steps:
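Membranes from CHO cells expressing hCB2R incubated with test compound and tritiated WIN-55212 (0.8 nM), 2 h, 37 °C. Non-specific binding defined with 5 μM WIN-55212. Scintillation counting of bound ligand; Ki via Cheng–Prusoff with radioligand Kd; duplicate.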
Target sequence in this assay (P34972 whole entry): as above
In general terms: In a radioligand displacement assay an active substance lowers the binding of a labelled ligand.

The target of series [5] is T2, Cannabinoid receptor 1. The series can be described thus: Displacement of [3H]CP55940 from human CB1R expressed in CHO cells. Type of series: cell-based. An outline of the steps:
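Membranes from CHO cells expressing hCB1R incubated with test compound and [3H]CP 55,940 (0.5 nM) for 2 h at 37 °C. Non-specific binding defined with 10 μM WIN-55212. Bound radioligand measured by scintillation counting. Ki from Cheng–Prusoff using radioligand Kd; run in duplicate.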

The next series concerns Liver. The experiment in a line: Half life in mouse liver microsomes in presence of NADPH by LC-MS/MS method. Type of series: ADME. A digest of the protocol:
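Mouse liver microsomes incubated with compound at 37 °C with NADPH. Reactions stopped with methanol containing internal standard, centrifuged, supernatant analysed by LC–MS/MS.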

Series [6] concerns the target T1, Cannabinoid receptor 2. The series can be described thus: Agonist activity at human CB2R expressed in CHO cells assessed as reduction in forskolin-induced cAMP accumulation at 3 uM by beta-galactosidase based complementation immunoassay. Format: functional, cell-based. Further details: reference not given here. An outline of the steps:
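CHO-K1 cells expressing hCB2R, 15,000 per well, incubated overnight at 37 °C, 5% CO2, then anti-cAMP antibody added. Test agent at single concentration with 20 μM forskolin (0.2% DMSO final), 30 min at 37 °C. Lysis/substrate 1 h, then EA reagent 3 h, both at rt in the dark; luminescence read and expressed as % of forskolin+solvent control wells.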
Target sequence in this assay (P34972 whole entry): as above

Series [7] concerns the target T1, Cannabinoid receptor 2. The experiment in a line: Agonist activity at human CB2R expressed in CHO cells assessed as reduction in forskolin-induced cAMP accumulation at 1 uM by beta-galactosidase based complementation immunoassay. On the set-up: reference not given here.
Target sequence in this assay (P34972 whole entry, looked up): as the sequence (P34972 whole entry) above

T2 sequence (P21554 whole entry): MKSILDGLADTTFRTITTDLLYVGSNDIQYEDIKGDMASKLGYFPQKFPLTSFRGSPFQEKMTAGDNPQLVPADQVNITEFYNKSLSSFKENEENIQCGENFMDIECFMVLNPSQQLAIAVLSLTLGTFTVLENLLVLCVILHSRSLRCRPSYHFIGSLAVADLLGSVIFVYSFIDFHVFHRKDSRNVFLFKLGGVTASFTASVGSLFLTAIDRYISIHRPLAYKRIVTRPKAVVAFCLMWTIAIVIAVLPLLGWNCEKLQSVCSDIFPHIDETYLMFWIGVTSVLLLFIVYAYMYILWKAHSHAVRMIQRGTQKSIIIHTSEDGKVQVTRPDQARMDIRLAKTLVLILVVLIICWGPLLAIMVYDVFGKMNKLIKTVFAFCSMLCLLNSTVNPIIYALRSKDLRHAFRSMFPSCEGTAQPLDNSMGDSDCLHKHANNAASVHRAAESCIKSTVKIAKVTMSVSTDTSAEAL

As to `N#Cc1ccccc1CSc1nnc2c3ccccc3n(C(=O)N3CCOCC3)c2n1`, the EC50 on Cannabinoid receptor 2 [1] is 92 nM. The solubility kinetic in series [2] is 10.5 µM (≈ 4.52 µg/mL).

Consider `N#Cc1ccccc1CSc1nnc2c(n1)[nH]c1ccccc12`, for which the EC50 was 112 nM on Cannabinoid receptor 2 [1] and above 30000 nM at Cannabinoid receptor 1 [3]. Moreover, the Ki was 355 nM at Cannabinoid receptor 2 [4] and above 60000 nM on Cannabinoid receptor 1 [5]. Also, the solubility kinetic in series [2] was found to be 3.75 µM (≈ 1.19 µg/mL). For the same compound, the t1/2 in the series with Liver worked out at 46 min.

As to `N#Cc1ccccc1CSc1nnc2c3ccccc3n(C(=O)c3ccccc3)c2n1`, the EC50 on Cannabinoid receptor 2 [1] was determined as 113 nM. In addition, the results for the Ki at Cannabinoid receptor 2 [4] and on Cannabinoid receptor 1 [5] were 300 nM and above 10000 nM, respectively. Also, the solubility kinetic in series [2] worked out at 2 µM (≈ 0.843 µg/mL).

For `O=[N+]([O-])c1ccccc1CSc1nnc2c(n1)[nH]c1ccccc12`, the EC50 was 33 nM at Cannabinoid receptor 2 [1] and above 30000 nM on Cannabinoid receptor 1 [3]. Moreover, the Ki at Cannabinoid receptor 2 [4] is 155 nM; on Cannabinoid receptor 1 [5], above 60000 nM. In addition, the t1/2 in the series with Liver was 43 min.

As to `CCCCSc1nnc2c(n1)[nH]c1ccccc12`, the EC50 on Cannabinoid receptor 2 [1] was determined as 296 nM. Moreover, the solubility kinetic in series [2] stood at 2 µM (≈ 0.517 µg/mL). In addition, the Activity at Cannabinoid receptor 2 [6] was determined as 57.2%; at Cannabinoid receptor 2 [7], 52.1%.

Turning to `COC(=O)CCC(=O)n1c2ccccc2c2nnc(SCc3ccccc3C#N)nc21`, the EC50 at Cannabinoid receptor 2 [1] came out at 48 nM. Also, the results for the Ki on Cannabinoid receptor 2 [4] and on Cannabinoid receptor 1 [5] were 360 nM and above 60000 nM, respectively. In addition, in series [2], the solubility kinetic came out at 3.75 µM (≈ 1.62 µg/mL).

Regarding `COC(=O)CCCC(=O)n1c2ccccc2c2nnc(SCc3ccccc3C#N)nc21`, the EC50 on Cannabinoid receptor 2 [1] came out at 42 nM. For the same compound, in series [2], the solubility kinetic turned out to be 3.75 µM (≈ 1.67 µg/mL).

In the case of `N#Cc1ccccc1CSc1nnc2c3ccccc3n(C(=O)c3ccno3)c2n1`, the EC50 on Cannabinoid receptor 2 [1] is 19 nM. In addition, the Ki at Cannabinoid receptor 2 [4] is 450 nM; at Cannabinoid receptor 1 [5] it was above 60000 nM. For the same compound, the solubility kinetic in series [2] was found to be 6.5 µM (≈ 2.68 µg/mL).

The EC50 is the concentration at which the effect is half-maximal. Broadly, the Ki is the equilibrium dissociation constant of an inhibitor or competing ligand from its target.
